Assay results reported in ChEMBL document CHEMBL3997852, “Discovery of Fluorine-Containing Benzoxazinyl-oxazolidinones for the Treatment of Multidrug Resistant Tuberculosis” (ACS Med Chem Lett, 2017).
Values after ≈ are worked out from the molar mass of the structure shown.

Legend:
[1] = tested on: Vero; experiment: Cytotoxicity against African green monkey Vero cells assessed as growth inhibition after 48 hrs by MTT assay; format: ADME, cell-based; conditions: Chlorocebus sabaeus
[2] = Selectivity index, ratio of IC50 for African green monkey Vero cells to MIC for Mycobacterium tuberculosis H37Rv
[3] = tested on: Mycobacterium tuberculosis; experiment: Antitubercular activity against Mycobacterium tuberculosis H37Rv after 7 days by microplate alamar blue assay; format: functional; conditions: 168 h
Summary of the method: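 Microplate alamar blue assay on M. tuberculosis H37Rv. The MIC is the lowest concentration that reduces fluorescence by ≥90% relative to the mean of replicate bacterium-only controls.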

[4] = Elimination half life in CD1 mouse at 10 mg/kg, po measured over 24 hrs by HPLC/MS/MS method; format: ADME, organism-based; conditions: in vivo, read-out: beta t1/2
[5] = tested on: H9c2; experiment: Inhibition of mitochondrial protein synthesis in rat H9c2 cells after 5 days by In-Cell ELISA; conditions: H9c2, 120 h
[6] = Cmax in Balb/c mouse at 10 mg/kg, iv measured over 24 hrs by LC/TSQ quantum access mass spectrometric method; format: ADME, organism-based; set-up: dose 10 mg/kg, route intravenous; conditions: in vivo
[7] = Metabolic stability in CD1 mouse liver microsomes assessed as compound remaining at 0.1 uM in presence of NADPH after 30 mins by LC/MS method; format: ADME, microsome; conditions: read-out: Stability
[8] = Tmax in Balb/c mouse at 100 mg/kg, po measured over 24 hrs by LC/TSQ quantum access mass spectrometric method; format: ADME, organism-based; conditions: in vivo
[9] = tested on: Liver; experiment: Metabolic stability in CD1 mouse liver microsomes at 0.1 uM in absence of NADPH after 30 mins by LC/MS method; format: ADME, microsome; conditions: 0.5 h
[10] = AUC (0 to infinity) in Balb/c mouse at 100 mg/kg, po measured over 24 hrs by LC/TSQ quantum access mass spectrometric method; format: ADME, organism-based; set-up: dose 100 mg/kg, route oral, time infinity; conditions: in vivo
[11] = tested on: HepG2; experiment: Cytotoxicity against human HepG2 cells after 48 hrs by MTT assay; conditions: HepG2, 48 h
[12] = Oral bioavailability in Balb/c mouse at 100 mg/kg measured over 24 hrs by LC/TSQ quantum access mass spectrometric method; format: ADME, organism-based; conditions: in vivo
[13] = Plasma elimination half life in Balb/c mouse at 10 mg/kg, iv measured over 24 hrs by LC/TSQ quantum access mass spectrometric method; format: ADME, organism-based; conditions: read-out: beta t1/2 (converted)
[14] = Clearance in Balb/c mouse at 10 mg/kg, iv measured over 24 hrs by LC/TSQ quantum access mass spectrometric method; format: ADME, organism-based; conditions: in vivo
[15] = tested on: Liver; experiment: Metabolic stability in human liver microsomes at 0.1 uM in absence of NADPH after 30 mins by LC/MS method; format: ADME, microsome; conditions: 0.5 h
[16] = Plasma elimination half life in Balb/c mouse at 100 mg/kg, po measured over 24 hrs by LC/TSQ quantum access mass spectrometric method; format: ADME, organism-based; conditions: read-out: beta t1/2 (converted)
[17] = AUC (0 to infinity) in Balb/c mouse at 10 mg/kg, iv measured over 24 hrs by LC/TSQ quantum access mass spectrometric method; format: ADME, organism-based; set-up: dose 10 mg/kg, time infinity, route intravenous; conditions: in vivo
[18] = Tmax in Balb/c mouse at 10 mg/kg, iv measured over 24 hrs by LC/TSQ quantum access mass spectrometric method; format: ADME, organism-based; conditions: in vivo
[19] = Cmax in Balb/c mouse at 100 mg/kg, po measured over 24 hrs by LC/TSQ quantum access mass spectrometric method; format: ADME, organism-based; set-up: dose 100 mg/kg, route oral; conditions: in vivo
[20] = MRT in Balb/c mouse at 100 mg/kg, po measured over 24 hrs by LC/TSQ quantum access mass spectrometric method; format: ADME, organism-based; conditions: in vivo
[21] = Metabolic stability in human liver microsomes assessed as compound remaining at 0.1 uM in presence of NADPH after 30 mins by LC/MS method; format: ADME, microsome; conditions: read-out: Stability
[22] = MRT in Balb/c mouse at 10 mg/kg, iv measured over 24 hrs by LC/TSQ quantum access mass spectrometric method; format: ADME, organism-based; conditions: in vivo

| Compound | IC50 [1] [µg/mL] | selectivity ratio [2] | MIC90 [3] [µg/mL] | also measured |
| --- | --- | --- | --- | --- |
| O=C1O[C@@H](CNc2ccon2)[C@@H]2COc3cc(C4=CCN(CCO)CC4)c(F)cc3N12 | > 64 | 65 | 0.98 (≈ 2.28 µM) |  |
| CC(=O)NC[C@@H]1OC(=O)N2c3ccc(C4=CCN(CCO)CC4)cc3OC[C@@H]12 | 26.8 (≈ 69.1 µM) | 10 | 2.65 (≈ 6.83 µM) |  |
| O=C([C@@H](O)CO)N1CC=C(c2c(F)cc(N3C[C@H](COc4ccon4)OC3=O)cc2F)CC1 [POSIZOLID] | > 64 | 62 | 1.02 (≈ 2.2 µM) |  |
| CC(=O)NC[C@@H]1OC(=O)N2c3cc(F)c(C4CCN(C(=O)CO)CC4)cc3OC[C@@H]12 | > 64 | 17 | 3.81 (≈ 9.05 µM) |  |
| CC(=O)NC[C@@H]1OC(=O)N2c3cc(F)c(C4=CCN(C(=O)[C@@H]5CCCN5)CC4)cc3OC[C@@H]12.Cl |  |  | 7.12 |  |
| CC(=O)NC[C@@H]1OC(=O)N2c3cc(F)c(C4=CCN(C(=O)[C@@H]5CCCO5)CC4)cc3OC[C@@H]12 |  |  | 5.53 (≈ 12 µM) |  |
| O=C1O[C@@H](CNC(=O)C(F)(F)F)[C@@H]2COc3cc(C4=CCN(CCO)CC4)c(F)cc3N12 | > 64 | 33 | 1.92 (≈ 4.17 µM) |  |
| O=C(NC[C@@H]1OC(=O)N2c3cc(F)c(C4=CCN(C(=O)CO)CC4)cc3OC[C@@H]12)C1CCC1 | > 64 | 39 | 1.68 (≈ 3.66 µM) |  |
| CCC(=O)N1CC=C(c2cc3c(cc2F)N2C(=O)O[C@@H](CNC(C)=O)[C@@H]2CO3)CC1 |  |  | 6.36 (≈ 15.2 µM) |  |
| CO[C@H]1/C=C/O[C@@]2(C)Oc3c(C)c(O)c4c(O)c(c(/C=N/N5CCN(C)CC5)c(O)c4c3C2=O)NC(=O)/C(C)=C\C=C\[C@H](C)[C@H](O)[C@@H](C)[C@@H](O)[C@@H](C)[C@H](OC(C)=O)[C@@H]1C [RIFAMPIN] |  |  | 0.057 (≈ 0.0693 µM) |  |
| CC(=O)NC[C@@H]1OC(=O)N2c3cc(F)c(C4=CCN(C(=O)CN)CC4)cc3OC[C@@H]12.Cl | > 64 | 87 | 0.732 |  |
| O=C(NC[C@@H]1OC(=O)N2c3cc(F)c(C4=CCN(CCO)CC4)cc3OC[C@@H]12)C1CC1 | > 64 | 135 | 0.473 (≈ 1.1 µM) |  |
| O=C(CO)N1CC=C(c2cc3c(cc2F)N2C(=O)O[C@@H](Cn4ccnn4)[C@@H]2CO3)CC1 |  |  | 10.9 (≈ 25.4 µM) |  |
| NNC(=O)c1ccncc1 [ISONIAZID] |  |  | 0.037 (≈ 0.27 µM) |  |
| O=C(NC[C@@H]1OC(=O)N2c3cc(F)c(C4=CCN(C(=O)CO)CC4)cc3OC[C@@H]12)C1CC1 | > 64 | 34 | 1.87 (≈ 4.19 µM) |  |
| O=C(CO)N1CC=C(c2cc3c(cc2F)N2C(=O)O[C@@H](CNc4ccon4)[C@@H]2CO3)CC1 | > 64 | 61 | 1.04 (≈ 2.35 µM) |  |
| O=C(CO)N1CC=C(c2cc3c(cc2F)N2C(=O)O[C@@H](COc4ccon4)[C@@H]2CO3)CC1 |  |  | > 32 |  |
| O=C1O[C@@H](Cn2ccnn2)[C@@H]2COc3cc(C4=CCN(CCO)CC4)c(F)cc3N12 |  |  | 7.96 (≈ 19.2 µM) |  |
| CC(=O)NC[C@@H]1OC(=O)N2c3cc(F)c(C4=CCN(C(=O)C5CCCC5)CC4)cc3OC[C@@H]12 |  |  | 7.94 (≈ 17.4 µM) |  |
| CC(=O)NC[C@H]1CN(c2ccc(N3CCOCC3)c(F)c2)C(=O)O1 [LINEZOLID] | > 64 | 197 | 0.304 (≈ 0.901 µM) | half-life [4]: < 1 h; IC50 [5]: 8.71 µM |
| O=C(CO)N1CC=C(c2cc3c(cc2F)N2C(=O)O[C@@H](CNC(=O)C(F)(F)F)[C@@H]2CO3)CC1 | > 64 | 55 | 1.16 (≈ 2.45 µM) |  |
| COC(=O)NC[C@@H]1OC(=O)N2c3cc(F)c(C4=CCN(CCO)CC4)cc3OC[C@@H]12 | 57.4 (≈ 136 µM) | 26 | 2.22 (≈ 5.27 µM) |  |
| CC(=O)NC[C@@H]1OC(=O)N2c3cc(F)c(C4=CCN(C(=O)CO)CC4)cc3OC[C@@H]12 | > 64 |  | 0.391 (≈ 0.932 µM) | Cmax [6]: 11400 ng/mL; remaining at 0.5 h, 0.1 µM [7]: 102%; Tmax [8]: 2 h; Stability [9]: Stable; AUC(0-inf) [10]: 122000 ng·h/mL; IC50 [11]: > 64 µg/mL; IC50 [5]: 9.19 µM; bioavailability [12]: 102%; half-life [13]: 8.23 h; clearance [14]: 13.9 mL/min/kg; Stability [15]: Stable; half-life [16]: 4.22 h; AUC(0-inf) [17]: 12000 ng·h/mL; Tmax [18]: 1.8 min; Cmax [19]: 30000 ng/mL; MRT [20]: 4.12 h; remaining at 0.5 h, 0.1 µM [21]: 103%; MRT [22]: 2.54 h |
| CC(=O)NC[C@@H]1OC(=O)N2c3ccc(C4=CCN(C(=O)CO)CC4)cc3OC[C@@H]12 | 13.8 (≈ 34.3 µM) | 19 | 0.725 (≈ 1.81 µM) |  |
| CC(=O)NC[C@@H]1OC(=O)N2c3cc(F)c(C4=CCN(C(=O)C5CC5)CC4)cc3OC[C@@H]12 |  |  | 6.4 (≈ 14.9 µM) |  |
| COC(=O)NC[C@@H]1OC(=O)N2c3cc(F)c(C4=CCN(C(=O)CO)CC4)cc3OC[C@@H]12 | > 64 | 64 | 0.999 (≈ 2.29 µM) |  |
| O=C(NC[C@@H]1OC(=O)N2c3cc(F)c(C4=CCN(CCO)CC4)cc3OC[C@@H]12)C1CCC1 | > 64 | 58 | 1.1 (≈ 2.48 µM) |  |
| CC(=O)NC[C@@H]1OC(=O)N2c3cc(F)c(C4=CCN(CCO)CC4)cc3OC[C@@H]12 | > 64 | 111 | 0.578 (≈ 1.43 µM) |  |
| CC(=O)NC[C@@H]1OC(=O)N2c3cc(F)c(C4=CCN(C(=O)[C@@H](O)CO)CC4)cc3OC[C@@H]12 | > 64 | 133 | 0.483 (≈ 1.07 µM) |  |
| CC(=O)NC[C@@H]1OC(=O)N2c3cc(F)c(C4CCN(CCO)CC4)cc3OC[C@@H]12 |  |  | 14.6 (≈ 35.8 µM) |  |
